Columns and labels:
Candida albicans = test: Antifungal activity agaisnt Candida albicans ATCC 10231 by agar diffusion method
[1] = Toxicity in po dosed albino rat; assay type: organism-based; conditions: in vivo
Rattus norvegicus [2] = test: Antiulcerogenic activity against acetic acid-induced ulcerative colitis in albino rat assessed as ratio of wet weight and length at 12.5 mmol/kg, po; assay type: functional
Outline: (§1)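 Male albino rats (190–200 g, n = 5 per group) received drug in DMSO by orogastric cannula daily for 5 days, with the last dose 2 h before colitis. After a 36 h fast and under ether, 4% acetic acid (5 ml/kg) was instilled 8 cm intrarectally. At 24 h, the distal 8 cm colon was scored for wet weight/length, ulcer area (1 mm² grid count), and ulcer index (lesion score 0–4 plus area).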

Rattus norvegicus [3] = test: Antiulcerogenic activity against acetic acid-induced ulcerative colitis in albino rat assessed as ulcer area at 12.5 mmol/kg, po; assay type: functional
Outline: as §1

Rattus norvegicus [4] = test: Antiulcerogenic activity against acetic acid-induced ulcerative colitis in albino rat assessed as ulcer index at 12.5 mmol/kg, po; assay type: functional
Outline: as §1

Staphylococcus aureus = test: Antibacterial activity agaisnt Staphylococcus aureus MTCC 3160 by agar diffusion method; assay type: functional
Outline: (§2)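 Mueller Hinton agar (pH 7.4) was seeded with 24-h cultures adjusted to 0.5 McFarland. Compounds were prepared as 10 mg/ml stocks in DMF and added to 6 mm wells. DMF served as the negative control. Plates were incubated at 35 °C for 24 h, and the diameter of the growth inhibition zone was read in mm with a caliper.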

Escherichia coli = test: Antibacterial activity agaisnt Escherichia coli MTCC 8739 by agar diffusion method; assay type: functional
Outline: as §2

Bacillus subtilis = test: Antibacterial activity agaisnt Bacillus subtilis MTCC 1456 by agar diffusion method; assay type: functional
Outline: as §2

SMILES	diameter of the inhibition zone (DIZ) (Candida albicans)	LD50 [1]	Ratio (Rattus norvegicus [2])	ulcer area (Rattus norvegicus [3])	Activity (Rattus norvegicus [4])	diameter of the inhibition zone (DIZ) (Staphylococcus aureus)	diameter of the inhibition zone (DIZ) (Escherichia coli)	diameter of the inhibition zone (DIZ) (Bacillus subtilis)
COc1c(C(=O)O)c(O)cc2occc12	8 mm	–	–	–	–	–	–	–
COc1c(C(=O)O)c(O)c(N)c2occc12	8 mm	396 mg/kg	90	3.3 cm2	5.5 no unit	8 mm	10 mm	8 mm
COc1c(C(=O)O)c(O)c(S(=O)(=O)Cl)c2occc12	20 mm	390 mg/kg	112	4.7 cm2	8.1 no unit	8 mm	8 mm	8 mm
COc1c(C(=O)O)c(O)c(S(N)(=O)=O)c2occc12	14 mm	400 mg/kg	103.4	4.4 cm2	7.4 no unit	8 mm	8 mm	8 mm
COc1c(C(=O)O)c(O)c(/N=N/c2ccccc2)c2occc12	18 mm	410 mg/kg	84.5	2.6 cm2	4.8 no unit	8 mm	10 mm	10 mm
COc1c(C(=O)O)c(O)c(/N=N/c2ccc(S(=O)(=O)Nc3ccccn3)cc2)c2occc12	22 mm	410 mg/kg	95.2	3.9 cm2	6.7 no unit	10 mm	12 mm	12 mm
COc1c(C(=O)O)c(O)c(NS(=O)(=O)c2ccccc2)c2occc12	10 mm	400 mg/kg	99.1	4.4 cm2	7.4 no unit	–	–	10 mm
COc1c(C(=O)O)c(O)c(NS(=O)(=O)c2ccc(C)cc2)c2occc12	15 mm	400 mg/kg	98.6	4.3 cm2	7.6 no unit	–	–	10 mm
COc1c(C(=O)O)c(O)c(NS(=O)(=O)c2ccc(Cl)cc2)c2occc12	8 mm	390 mg/kg	86.4	2.6 cm2	4.6 no unit	–	–	12 mm
COc1c(C(=O)O)c(O)c(S(=O)(=O)Nc2ccccc2)c2occc12	15 mm	396 mg/kg	119.9	5.1 cm2	8.5 no unit	–	–	12 mm
COc1c(C(=O)O)c(O)c(S(=O)(=O)Nc2ccc(C)cc2)c2occc12	10 mm	396 mg/kg	111	4.7 cm2	8.1 no unit	8 mm	12 mm	–
COc1c(C(=O)O)c(O)c(S(=O)(=O)Nc2ccc(Cl)cc2)c2occc12	12 mm	410 mg/kg	112	4.8 cm2	8.2 no unit	–	12 mm	–
COc1c(C(=O)O)c(O)c(S(=O)(=O)Nc2ccc(Cl)cc2Cl)c2occc12	8 mm	410 mg/kg	110	4.8 cm2	8.2 no unit	–	–	–
COc1ccc(NS(=O)(=O)c2c(O)c(C(=O)O)c(OC)c3ccoc23)cc1	8 mm	396 mg/kg	120.1	5.1 cm2	8.7 no unit	–	–	10 mm
C[C@@H]1[C@H](O)[C@@H](C)/C=C/C=C/C=C/C=C/C=C/C=C/C=C/[C@H](O[C@@H]2O[C@H](C)[C@@H](O)[C@H](N)[C@@H]2O)C[C@@H]2O[C@](O)(C[C@@H](O)C[C@@H](O)[C@H](O)CC[C@@H](O)C[C@@H](O)CC(=O)O[C@H]1C)C[C@H](O)[C@H]2C(=O)O [AMPHOTERICIN B]	20 mm	–	–	–	–	–	–	–
O=C(O)c1cc(/N=N/c2ccc(S(=O)(=O)Nc3ccccn3)cc2)ccc1O [SULFASALAZINE]	7 mm	–	79	2.1 cm2	3.7 no unit	30 mm	8 mm	25 mm

From ChEMBL document CHEMBL1240431, “Design, synthesis and anti-ulcerogenic effect of some of furo-salicylic acid derivatives on acetic acid-induced ulcerative colitis” (Eur J Med Chem, 2010)
